Source: PubChem BioAssay (The Scripps Research Institute Molecular Screening Center)
core dimer inh = HCV core protein dimerization inhibition; TR-FRET GST/Flag-core106 dimerization, 1536-well; inhibition, % at 5 µM; hit rate 0.33% among 300,000; AID 1899;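 active = inhibition above the mean of all tested compounds plus 3 SD, set per screening campaign, cut at about 45% in these data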
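Assay system: Tagged HCV core106 pair (GST and Flag) | Buffer or medium: KF-containing HEPES buffer, pH 7.45, DTT, CHAPS, BSA | Also added: Eu donor and XL665 acceptor anti-tag antibodies | Dosing: One concentration, 5 µM, in 0.5% DMSO | Timing: 4 h at 22.5 °C | Technique: TR-FRET 671 and 617 nm emission | Repeats: Singlicate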
TAAR1 agonist = human TAAR1 agonism; activation, % at 3 µM; hit rate 0.99% among 360,000; AID 624467; CHO RD-HGA16 TAAR1, Fluo-8 calcium fluorescence; vehicle wells 0%, saturating PEA agonist 100%; Q96RJ0;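 active = activation above the mean activation of all test compounds in the run plus 3 SD, cut at about 38% in these data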
Target sequence (Q96RJ0 whole entry, looked up): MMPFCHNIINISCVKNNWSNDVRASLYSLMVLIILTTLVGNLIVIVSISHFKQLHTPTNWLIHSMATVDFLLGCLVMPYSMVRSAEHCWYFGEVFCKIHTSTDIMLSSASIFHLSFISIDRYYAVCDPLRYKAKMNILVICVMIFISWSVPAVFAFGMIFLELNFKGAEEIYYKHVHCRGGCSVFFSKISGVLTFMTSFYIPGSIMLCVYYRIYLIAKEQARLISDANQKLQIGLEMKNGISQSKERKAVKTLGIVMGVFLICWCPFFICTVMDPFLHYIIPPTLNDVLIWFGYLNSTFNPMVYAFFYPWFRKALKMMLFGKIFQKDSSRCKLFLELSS
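Test system: RD-HGA16 (CHO) cells co-expressing Gα16 and hTAAR1 / Benchmarks: DMSO vehicle as 0%, PEA at EC100 as 100% / Repeats: no replicates (n 1) / Measure: % activation from peak over basal fluorescence ratio, DMSO-to-PEA scaled / Timing: 17-24 h plating, Fluo-8 75 min 37 °C, 30 min RT / Technique: kinetic Fluo-8 calcium fluorescence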
rCAG RNA binder = r(CAG) repeat RNA binding; hit rate 1.3% among 370,000; TO-PRO-1 dye displacement fluorescence; inhibition, % at 3 µM;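 active = inhibition above the plate cutoff, the mean of all test compounds on that plate plus 3 SD, cut at about 35% in these data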;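 also: 0% = DMSO alone and 100% = 100 µM mitoxantrone as full dye displacement; higher means more dye released from RNA so lower well fluorescence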
HCV NS3 hel inh = blocks Hepatitis C virus NS3 helicase unwinding; NS3 helicase DNA unwinding, Cy5 molecular beacon fluorescence; inhibition, % at 10.9 µM; hit rate 0.56% among 290,000;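 active = inhibition above the mean of all tested compounds plus 3 SD, set per campaign, cut at about 35% in these data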;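 also: 0% = DMSO wells and 100% = thioflavine S control wells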
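test system = hepatitis C virus NS3 helicase domain fragment enzyme | reagent = annealed dual-labelled DNA beacon duplex, ATP-started | times = 1 h at 25 °C | detection = Cy5 fluorescence, 0 and 60 min reads | read-out basis = percent inhibition from t60/t0 fluorescence ratio | control set = DMSO and thioflavine S | replication = one well per compound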
TAAR1 antag = human TAAR1 antagonism; inhibition, % at 3 µM; Q96RJ0; AID 624466; hit rate 1.5% among 360,000; CHO RD-HGA16 TAAR1, Fluo-8 calcium fluorescence, antagonist;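 active = inhibition above a per-plate cutoff, the mean inhibition of test compounds on that plate plus 3 SD, cut at about 49% in these data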;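 also: 0% = DMSO plus EC80 beta-PEA response and 100% = DMSO alone without agonist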
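System: CHO RD-HGA16 cells bearing hTAAR1. Reagent: EC80 β-phenethylamine stimulus. Schedule: seeding 17-24 h prior, 75-min 37 °C, 30-min RT dye loading. Signal: Fluo-8 intracellular calcium dye fluorescence, real-time kinetic reads. Read-out: % inhibition from peak post-agonist over basal fluorescence ratio. Benchmarks: vehicle wells and EC80 agonist wells. Replicates: n of 1.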
TAAR1 ag confirm = human TAAR1 agonism, confirmed; CHO RD-HGA16 TAAR1, Fluo-8 calcium fluorescence; scaled: DMSO 0%, maximal phenethylamine 100%; hit rate 82% among 2,400; activation, % at 3 µM; shares compounds with TAAR1 agonist; AID 651783;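 active = activation above a cutoff set at the run's mean compound activation plus 3 SD, cut at about 39% in these data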
Ga16 ag counter = counter-screen for TAAR1 agonists: nonselective agonists in parental cells | hit rate 50% among 2,400 | activation, % at 3 µM | CHO-Ga16 parental, Fluo-8 calcium fluorescence; normalized to maximal ATP response, DMSO zero | shares compounds with TAAR1 agonist;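 active = activation above the run cutoff, the mean activation over all tested wells plus 3 SD, cut at about 12% in these data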;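 also: 0% = DMSO wells and 100% = maximal ATP response on the peak over basal ratio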
TAAR1 desens = TAAR1 response desensitization, agonist counter-screen. shares compounds with TAAR1 agonist. CHO RD-HGA16 hTAAR1, Fluo-8 calcium, beta-PEA response inhibition. inhibition, % at 3 µM. hit rate 46% among 2,400;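 active = inhibition above the run cutoff, the mean inhibition of all test compounds plus 3 SD, cut at about 49% in these data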;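 also: beta-PEA stimulus applied at its EC80; loss of beta-PEA calcium signal after compound pretreatment read as receptor desensitization; 0% = DMSO with beta-PEA at EC80 and 100% = DMSO alone without agonist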
Ga16 nonsel ant = nonselective Ga16 antagonism, counter-screen. shares compounds with TAAR1 agonist. CHO-Ga16 ATP-induced calcium, Fluo-8 fluorescence. inhibition, % at 3 µM. hit rate 39% among 2,400;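 active = inhibition above the plate's mean compound inhibition plus 3 SD, computed per plate, cut at about 22% in these data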;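 also: 0% = EC80 ATP with DMSO and 100% = DMSO wells without ATP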
* = called active by the depositor. The list is not random: actives were taken first. Their share in the collection is about 3.7%.

Nc1[nH]c(C(=O)c2ccccc2)c(-c2ccccc2C(F)(F)F)c1C(=O)NCCc1cccs1 was read as TAAR1 agonist 48*, rCAG RNA binder 2, TAAR1 antag -3, TAAR1 ag confirm 30, Ga16 ag counter 4, TAAR1 desens 21 and Ga16 nonsel ant 13.
Screening COc1ccc(NC(=O)c2cccc(N3C(=O)C4C5C=CC(C6CC56)C4C3=O)c2)c(OC)c1 (configuration not stated) returned core dimer inh 9, TAAR1 agonist 13, rCAG RNA binder -5, HCV NS3 hel inh -6 and TAAR1 antag 30.
Screening Fc1ccccc1C1CCN(Cc2nc(CC3CC3)no2)C1 (configuration not stated) returned core dimer inh -3, TAAR1 agonist 48*, rCAG RNA binder -7, HCV NS3 hel inh -12, TAAR1 antag -8, TAAR1 ag confirm 62*, Ga16 ag counter 3, TAAR1 desens -3 and Ga16 nonsel ant 2.
Screening O=S(=O)(/N=C(/Nc1nccs1)c1ccc(F)cc1)c1ccccc1 returned TAAR1 agonist 2, rCAG RNA binder 4 and TAAR1 antag -16.
For Cc1nc(C(N)=O)c(N)n1CCc1ccccc1 the results were core dimer inh 8, TAAR1 agonist 98*, rCAG RNA binder -2, HCV NS3 hel inh -5, TAAR1 antag 72*, TAAR1 ag confirm 70*, Ga16 ag counter 1, TAAR1 desens 48 and Ga16 nonsel ant 5.
`N#Cc1ccc(C(=O)NCC2CCN(C(=O)C(=O)c3cccs3)CC2)cc1` gave TAAR1 agonist 1, rCAG RNA binder 4 and TAAR1 antag -20.
For S=C1NCN(CCc2ccccc2)CN1 the results were core dimer inh 15, TAAR1 agonist 87*, rCAG RNA binder -3, HCV NS3 hel inh -19, TAAR1 antag 14, TAAR1 ag confirm 101*, Ga16 ag counter 22*, TAAR1 desens 46 and Ga16 nonsel ant 0.
Screening O=C(O)c1ccc(N/N=C/C2=Cc3ccccc3OC2)cc1 returned core dimer inh -18, TAAR1 agonist 89*, rCAG RNA binder 17, HCV NS3 hel inh 25, TAAR1 antag 8, TAAR1 ag confirm 54*, Ga16 ag counter 39*, TAAR1 desens 33 and Ga16 nonsel ant 17.
Cc1ccc(CN2CCCCC(NC(=O)c3ccc(C)cc3)C2=O)cc1 (configuration not stated) was read as rCAG RNA binder -1.
Screening O=C1NN(c2ccccc2)C(=O)C1=Cc1ccccc1 returned TAAR1 agonist 10, rCAG RNA binder 6 and TAAR1 antag -19.
For CCCCN1Cc2ccccc2Oc2cc(Br)ccc2S1(=O)=O the results were TAAR1 agonist 49*, rCAG RNA binder 3, TAAR1 antag -1, TAAR1 ag confirm 69*, Ga16 ag counter 55*, TAAR1 desens 19 and Ga16 nonsel ant 18.
CC1CCCC(C)N1C(=O)CNCc1ccc2c(c1)OCO2 (configuration not stated) was read as core dimer inh 8, TAAR1 agonist 71*, rCAG RNA binder -1, HCV NS3 hel inh -13, TAAR1 antag 3, TAAR1 ag confirm 23, Ga16 ag counter 5, TAAR1 desens -4 and Ga16 nonsel ant -5.
Screening O=C1Nc2ccccc2/C1=N/c1sc2c(c1C(=O)NCCc1ccccc1)CCCC2 returned core dimer inh 36, TAAR1 agonist 83*, rCAG RNA binder 10, HCV NS3 hel inh 14, TAAR1 antag 71*, TAAR1 ag confirm 50*, Ga16 ag counter 19*, TAAR1 desens 27 and Ga16 nonsel ant 22*.
Screening O=C1CC(c2ccc(O)cc2)Oc2cc(O)cc(O)c21 (configuration not stated) returned core dimer inh -7, TAAR1 agonist 3, rCAG RNA binder 5, HCV NS3 hel inh -1 and TAAR1 antag 3.
Screening Nc1ccc2c3c(cccc13)C(=O)N(c1ccccc1)C2=O returned TAAR1 agonist 403*, rCAG RNA binder inactive, HCV NS3 hel inh 2, TAAR1 antag 85*, TAAR1 ag confirm 176*, Ga16 ag counter 147*, TAAR1 desens 53* and Ga16 nonsel ant 50*.
Cn1c(C(=O)N2CCN(c3nc4ccccc4s3)CC2)cc2sccc21 was read as core dimer inh 2, TAAR1 agonist 46*, rCAG RNA binder 4, HCV NS3 hel inh -2, TAAR1 antag 25, TAAR1 ag confirm 26, Ga16 ag counter 14*, TAAR1 desens 42 and Ga16 nonsel ant 25*.
For CCOC(=O)Cc1cc(=O)n2[nH]c(C)c(-c3ccccc3)c2n1 the results were core dimer inh -9, TAAR1 agonist 10, rCAG RNA binder 16, HCV NS3 hel inh 20 and TAAR1 antag -2.
For Cc1nc(-c2ccc3c(c2)CCC(=O)N3)cs1 the results were core dimer inh -2, TAAR1 agonist 0, rCAG RNA binder 14, HCV NS3 hel inh 1 and TAAR1 antag -22.
`COc1ccc(S(=O)(=O)NNC(=S)NCCc2ccccc2)c(OC)c1` gave core dimer inh 2, TAAR1 agonist 49*, rCAG RNA binder -3, HCV NS3 hel inh 4, TAAR1 antag -30, TAAR1 ag confirm 17, Ga16 ag counter 1, TAAR1 desens 3 and Ga16 nonsel ant 6.
Screening CCOC(=O)N[C@H](C(=O)N1CCC[C@H]1C(=O)NCCc1ccccc1Cl)c1ccccc1 returned TAAR1 agonist 69*, rCAG RNA binder -1, TAAR1 antag 64*, TAAR1 ag confirm 85*, Ga16 ag counter 2, TAAR1 desens 83* and Ga16 nonsel ant 6.
For CCn1c(COc2ccc(C)cc2)nnc1SCC(=O)Nc1ccc(C(=O)OC)cc1 the results were rCAG RNA binder 1.
Cn1c(=O)c2c(nc(N3CCCCCC3)n2Cc2cccc3ccccc23)n(C)c1=O was read as core dimer inh 15, TAAR1 agonist 66*, rCAG RNA binder 1, HCV NS3 hel inh 2, TAAR1 antag 11, TAAR1 ag confirm 72*, Ga16 ag counter 42*, TAAR1 desens 35 and Ga16 nonsel ant 28*.
